Laboratory results taken from PMC3477254 (ACS chemical biology, 2012).
Entries after “also recorded” stand apart in the source; their conditions may differ.

Tests used:
r(CGG)12 = test: Competition dialysis, r; format: binding; conditions: 2 µM RNA, 0.7 µM ligand
In short: (§1)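 2 µM RNA or DGCR8Δ protein was placed in dialysis units (MWCO 2,000) immersed in 0.7 µM ligand. Two buffer-only units were tracked by absorbance to confirm equilibration. SDS was then added to 1% final, and absorbance gave total ligand inside the units and free ligand in the dialysate. Bound ligand was calculated as total minus free.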

DGCR8Δ = test: Competition dialysis, DGCR8Δ; format: binding; conditions: 2 µM protein, 0.7 µM ligand
In short: as §1

[1] = molecular target: RNA containing one 5’CGG/3’GGC motif (1x1 nucleotide GG internal loop); test: RNA-binding assay via Hoechst 33258 dye displacement; conditions: competition with Hoechst 33258 (1 µM), RNA 1 µM
In short: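 RNA was annealed at 60 °C for 5 min in phosphate buffer (8 mM Na₂HPO₄ pH 7.0, 185 mM NaCl, 0.1 mM EDTA, BSA), then slow-cooled. Titrating RNA into 1000 nM Hoechst 33258 (ex 360/40, em 460/40 nm) gave the dye Kd. Test compound was then titrated into 1 µM RNA plus 1 µM Hoechst. Loss of fluorescence was fit to a competitive binding equation to obtain Kd.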

fully paired RNAs = test: Competition dialysis, fully paired RNAs; format: binding; conditions: 2 µM RNA, 0.7 µM ligand
In short: as §1

[2] = tested on: r(CGG)^exp nuclear foci in COS7 cells; test: FISH assay of r; format: cell-based; conditions: COS7 cells expressing r(CGG)60 and GFP
In short: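 COS7 cells on coverslips were co-transfected with r(CGG)60 and GFP plasmids, then treated with test compound. Cells were fixed in 4% paraformaldehyde for 15 min and permeabilized with 0.5% Triton X-100. They were prehybridized for 30 min in 2X SSC/40% formamide, then hybridized for 2 h with a (CCG)8-Cy3 DNA probe. After DAPI counterstaining, cells were imaged by confocal or fluorescence microscopy; only GFP-positive cells were scored for nuclear foci.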

[3] = tested on: SMN2 exon 7 alternative splicing in COS7 cells; test: SMN2 pre-mRNA splicing by RT-PCR in FXTAS cell model; format: cell-based
In short: (§2)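 COS7 cells were grown in DMEM with 10% FBS and GlutaMax. At 90–95% confluency they were transfected with equal amounts of a plasmid carrying 60 CGG repeats and an SMN2 or Bcl-x mini-gene. About 5 h later, medium containing test compound replaced the transfection mix. After 16–24 h, total RNA was extracted with on-column DNase digestion. Roughly 300 ng was reverse transcribed and 150 ng went to PCR for 25–30 cycles. Isoforms were gel-separated, imaged and quantified.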

[4] = tested on: Bcl-x exon 2 alternative splicing in COS7 cells; test: Bcl-x pre-mRNA splicing by RT-PCR in FXTAS cell model; format: cell-based
In short: as §2

[5] = tested on: PLEKHH2 alternative splicing in COS7 cells; test: PLEKHH2 mini-gene splicing control; format: cell-based; conditions: 500 µM; splicing not regulated by Sam68
In short: (§3)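 COS7 cells were co-transfected with the 60 CGG-repeat mini-gene and a PLEKHH2 or cTNT mini-gene, whose splicing is not under Sam68 control. Compound treatment and RT-PCR followed the same procedure: medium with test compound for 16–24 h, total RNA extraction, reverse transcription, 25–30 PCR cycles, then gel separation and quantification of the splice isoforms.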

r(CGG)12-DGCR8Δ complex = test: TR-FRET protein displacement assay; format: biochemical
[6] = tested on: cardiac troponin T (cTNT) alternative splicing in COS7 cells; test: cTNT mini-gene splicing control; format: cell-based; conditions: 500 µM; splicing not regulated by Sam68
In short: as §3

[7] = COS7 cells expressing r(CGG)60, 100 µM
[8] = COS7 cells expressing r(CGG)60, 500 µM
[9] = cells that do not express r(CGG)60

## Cc1c2cc[n+](CCN3CCCCC3)cc2c(C)c2c1[nH]c1ccc(O)cc12 [1a, 9-hydroxy-5,11-dimethyl-2-(2-(piperidin-1-yl)ethyl)-6H-pyrido[4,3-b]carbazol-2-ium]
r(CGG)12
  Binding to r(CGG)12: binds tightly
DGCR8Δ
  Binding to DGCR8Δ: very little binding
[1]
  Kd: 0.076 ± 0.004 µM
Fully paired RNAs
  Amount of ligand partitioned into fully paired RNAs relative to r(CGG)12: less than half
[2]
  Size and number of r(CGG)exp nuclear foci: reduces the size and the number of foci; also recorded: decreases r(CGG)^exp-protein aggregates
[3]; COS7 cells expressing r(CGG)60, 20 µM
  Improvement of SMN2 splicing defects: improvement of SMN2 splicing defects can be observed
[3]; [7]
  SMN2 pre-mRNA splicing level relative to wild type: approximately 70 % of wild type
[3]; [8]
  SMN2 pre-mRNA splicing: restores pre-mRNA splicing to levels wild type
[3]; COS7 cells, CGG 60X mini-gene, Figure 4A
  SMN2 pre-mRNA splicing defects: improves SMN2 pre-mRNA splicing defects
[3]; [9]
  Effect on SMN2 splicing: No statistically significant effect
[4]; [7]
  Improvement of Bcl-x splicing dysregulation: Statistically significant improvement
[4]; [8]
  Bcl-x splicing: restoration of wild type splicing patterns
[4]; COS7 cells, CGG 60X mini-gene, Figure 4B
  Bcl-x pre-mRNA splicing defects: improves Bcl-x pre-mRNA splicing defects
[4]; [9]
  Effect on Bcl-x splicing: No statistically significant effect
[5]
  Effect on PLEKHH2 alternative splicing: did not affect
r(CGG)12-DGCR8Δ complex; 25 µM compound, protein displaced from r(CGG)12
  Percentage displacement at 25 µM: 85 ± 1%
r(CGG)12-DGCR8Δ complex; read-out: IC50 for disruption of the r(CGG)12-DGCR8Δ complex, TR-FRET assay
  IC50: 13 ± 0.4 µM
[6]
  Effect on cTNT alternative splicing: did not affect
